ChEMBL document CHEMBL1125479, “Methoxytetrahydropyrans. A new series of selective and orally potent 5-lipoxygenase inhibitors” (J Med Chem, 1992)
Where “and” joins values, the source holds several entries; their conditions need not be identical. Identical values can stand only once.

How the values were obtained:
[1] = In vitro inhibition of thromboxane B2 in human whole blood Value; format: tissue-based
How it was run: (§1)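 Heparinized human whole blood preincubated with compound, then stimulated with calcium ionophore A23187; LTB4 (5-LPO product) and TxB2 (cyclooxygenase product) generation measured.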

[2] = tested on: Rattus norvegicus; assay: Ex vivo potency in for eicosanoid generation in inflammatory exudate of rat 3 hr after peroral administration; format: functional; details: po
How it was run: (§2)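 Male Alderley Park rats (130-150 g) given a subcutaneous air pouch (20 mL sterile air under halothane, reinflated with 10 mL 3 days later). After a further 3 days, oral dosing (DMSO solution in 0.5% HPMC/0.1% polysorbate 80, 1 mL/kg) or vehicle, then 1 mL of 1% zymosan in saline into the pouch.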

[3] = target: T1, Polyunsaturated fatty acid 5-lipoxygenase (Homo sapiens, UniProt P09917); assay: In vitro inhibition of leukotriene B4 synthesis in human whole blood by inhibiting 5-lipoxygenase; format: tissue-based; how it was run: as §1
T1 sequence (P09917 whole entry): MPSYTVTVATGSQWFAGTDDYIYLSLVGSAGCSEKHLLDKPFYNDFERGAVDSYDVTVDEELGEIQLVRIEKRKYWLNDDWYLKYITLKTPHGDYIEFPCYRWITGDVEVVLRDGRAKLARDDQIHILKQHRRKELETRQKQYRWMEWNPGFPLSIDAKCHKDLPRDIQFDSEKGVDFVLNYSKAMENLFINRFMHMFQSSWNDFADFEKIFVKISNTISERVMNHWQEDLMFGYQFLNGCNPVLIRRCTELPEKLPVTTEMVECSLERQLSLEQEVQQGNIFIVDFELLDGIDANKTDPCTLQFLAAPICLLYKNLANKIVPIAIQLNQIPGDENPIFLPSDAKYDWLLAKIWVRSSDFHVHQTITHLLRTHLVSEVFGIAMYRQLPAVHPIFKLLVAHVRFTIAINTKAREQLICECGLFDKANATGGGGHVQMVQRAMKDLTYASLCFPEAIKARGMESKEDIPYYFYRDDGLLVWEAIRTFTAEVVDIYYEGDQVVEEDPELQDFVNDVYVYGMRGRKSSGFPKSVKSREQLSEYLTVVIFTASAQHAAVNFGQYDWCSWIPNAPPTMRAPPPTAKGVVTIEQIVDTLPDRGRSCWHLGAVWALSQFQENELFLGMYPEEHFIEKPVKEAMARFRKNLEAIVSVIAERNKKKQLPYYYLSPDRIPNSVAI

[4] = species: Homo sapiens; assay: In vitro inhibition of leukotriene B4 in human whole blood; format: functional; how it was run: as §1
[5] = target: T1, Polyunsaturated fatty acid 5-lipoxygenase; assay: In vitro inhibition of leukotriene B4 synthesis in human whole blood by inhibiting 5-LPO (5-lipoxygenase); format: tissue-based; how it was run: as §1
[6] = tested on: Rattus norvegicus; assay: Compound was tested for the generation of eicosanoid in inflammatory exudate after 3 hr peroral administration; format: functional; details: po; how it was run: as §2
[7] = tested on: Rattus norvegicus; assay: Ex vivo potency against rat blood after 1 hr peroral administration; format: functional; details: po, 3 h, in the assay text read “after 3 hr” for “after 1 hr”
How it was run: (§3)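 Rats dosed orally (1 mL/kg) with compound dissolved in DMSO and suspended in 0.5% (hydroxypropyl)methylcellulose with 0.1% polysorbate 80; controls got vehicle.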

[8] = Logarithm of partition coefficient was determined; format: physicochemical; details: octanol/water
[9] = Aqueous solubility was determined; format: physicochemical; details: buffer
[10] = tested on: Rattus norvegicus; assay: Ex vivo potency in rat blood for eicosanoid generation 3 hr after peroral administration; format: functional; details: po; how it was run: as §3
[11] = tested on: Rattus norvegicus; assay: Ex vivo potency in rat blood for eicosanoid generation 1 hr after peroral administration; format: functional; details: po; how it was run: as §3
[12] = tested on: Rattus norvegicus; assay: Ex vivo potency against rat blood after 3 hr peroral administration; format: functional; details: po; how it was run: as §3
[13] = species: Mus musculus; assay: In vitro inhibitory activity against leukotriene synthesis in mouse macrophages; format: functional

Structure (SMILES) | IC50 [3] | ED50 [2] [mg/kg] | further results
CC(c1cc2ccccc2s1)N(O)C(N)=O (stereo not given) [ZILEUTON] |  | 3 | IC50 [1]: 40000 nM
COC1(c2cccc(OCc3ccc4ccccc4c3)c2)CCCOC1 (stereo not given) | 1700 nM |  | IC50 [4]: 2800 nM
CC(C)c1ccc2c(c1)c(SC(C)(C)C)c(CC(C)(C)C(=O)[O-])n2Cc1ccc(Cl)cc1.[Na+] |  |  | IC50 [5]: 1100 nM; ED50 [6]: 2 mg/kg; ED50 [7]: 3 mg/kg
COC1(c2cccc(OCc3ccc4ccccc4c3)c2)CC[S+]([O-])CC1 (stereo not given) | 4200 nM |  | 
COC1(c2cccc(OCc3ccc4ccccc4c3)c2)CCCCC1 | 2600 nM |  | 
CCC(OC)(c1cccc(OCC#Cc2ccccc2)c1)c1nccs1 (stereo not given) | 900 nM and 1000 nM |  | 
COC(C)(c1nccs1)c1cccc(OCc2ccc3ccccc3c2)c1C (stereo not given) |  |  | IC50 [4]: 1000 nM
COC1(c2cccc(OCc3cccc4c3ccc(=O)n4C)c2)CCOCC1 | 1300 nM |  | ED50 [10]: > 3 mg/kg
COC1(c2cc(F)cc(OCc3ccc4nccnc4c3)c2)CCOCC1 |  | 30 | delta Log P [8]: -1.8; Delta logS [9]: 1.8; ED50 [11]: 30 mg/kg
COC1(c2cccc(OCC#Cc3ccccc3)c2)CCOCC1 | 70 nM |  | 
COC1(c2cccc(OCc3ccc4ccccc4c3)c2)CCSCC1 | 400 nM |  | IC50 [4]: 400 nM
CCC(OC)(c1ccc(OCc2ccc3ccccc3c2)cc1)c1nccs1 (stereo not given) | 40000 nM |  | 
COC1(c2cccc(OCc3ccc4ccccc4c3)c2)CCOC1 (stereo not given) | 700 nM |  | 
COC1(c2cc(F)cc(OCc3ccc4oc(=O)ccc4c3)c2)CCOCC1 |  |  | IC50 [5]: 300 nM; ED50 [12]: > 3 mg/kg
COC1(c2cccc(OCc3ccc4ccccc4c3)c2)CCS(=O)(=O)CC1 | 10600 nM |  | 
COC1(c2cccc(OCc3ccc4ccccc4c3)c2)CCN(C)CC1 | > 40000 nM |  | 
COC1(c2cccc(OCc3ccc4c(ccc(=O)n4C)c3)c2)CCOCC1 |  | 3 | delta Log P [8]: -2; ED50 [10]: 1.5 mg/kg; Delta logS [9]: 1.8
COC1(c2cccc(OCc3ccc4ccccc4c3)c2)CCOCC1 | 70 nM | 10 | IC50 [13]: 0.5 nM; ED50 [10]: 10 mg/kg; ED50 [11]: 5 mg/kg
COC1(c2cccc(OCC#Cc3ccccn3)c2)CCOCC1 | 400 nM |  | ED50 [11]: 100 mg/kg
COC1(c2cccc(OCc3ccc4ccccc4c3)c2C)CCOCC1 | 600 nM |  | 
COC1(c2cc(OCc3ccc4ccccc4c3)ccc2C)CCOCC1 | 40000 nM |  | 
COC1(c2cccc(OCc3ccc4ccccc4c3)c2)CCC(=O)CC1 | 3400 nM |  | 
COC1(c2ccc(OCc3ccc4ccccc4c3)cc2)CCOCC1 | 19000 nM |  | 
COC1(c2cccc(OCc3ccc4ccccc4c3)c2)CCCOCC1 (stereo not given) | 200 nM |  | 
CCOC(C)=O.COC1(c2cc(F)cc(OCc3cc4ccccc4nc3O)c2)CCOCC1 |  |  | ED50 [11]: > 100 mg/kg
COC1(c2cccc(OCc3ccc4ccccc4c3)c2)COC1 | 2500 nM |  | 
COC1(c2cccc(OCc3ccc4ccccc4c3)c2)CCCCOC1 (stereo not given) | 2500 nM |  | 
COC(C)(c1cccc(OCc2ccc3ccccc3c2)c1)c1nccs1 (stereo not given) | 500 nM |  | 
CCOC(C)=O.COC1(c2cc(F)cc(OCc3ncc4ccccc4n3)c2)CCOCC1 | 200 nM |  | delta Log P [8]: -1.9; Delta logS [9]: 1.9; ED50 [11]: > 10 mg/kg

Now from value to compound, other results behind:

IC50 [3] | Structure (SMILES) | ED50 [2] [mg/kg] | further results
400 nM | COC1(c2cc(F)cc(OCc3cc4ccccc4n(C)c3=O)c2)CCOCC1 | > 1.5 | 
50 nM | COC1(c2cc(F)cc(OCc3ccc4c(c3)ncc(=O)n4C)c2)CCOCC1 | 1.5 | delta Log P [8]: -2.3; Delta logS [9]: 1.8
80 nM | COC1(c2cc(F)cc(OCc3ccc4c(c3)n(C)c(=O)n4C)c2)CCOCC1 | 1.5 | delta Log P [8]: -1.7; Delta logS [9]: 1
20 nM | COC1(c2cc(F)cc(OCc3ccc4c(ccc(=O)n4C)c3)c2)CCOCC1 [ZD-2138] | 0.3 | delta Log P [8]: -1.7; ED50 [10]: 0.9 mg/kg; Delta logS [9]: 0.9; ED50 [11]: 1 mg/kg; IC50 [1]: > 500000 nM
200 nM | COC1(c2cc(F)cc(OCc3ccc4c(c3)oc(=O)n4C)c2)CCOCC1 | > 1.5 | 
200 nM | COC1(c2cc(F)cc(OCc3ccc4ncncc4c3)c2)CCOCC1 |  | delta Log P [8]: -2.1; Delta logS [9]: 1.5; ED50 [11]: > 100 mg/kg
200 nM | COC1(c2cc(F)cc(OCc3ccc4c(=O)n(C)ccc4c3)c2)CCOCC1 | > 1.5 | 
600 nM | COC1(c2cc(F)cc(OCc3ccc4nc(O)ccc4c3)c2)CCOCC1 |  | ED50 [10]: > 3 mg/kg
80 nM | COC1(c2cc(F)cc(OCc3ccc4c(c3)C(C)(C)C(=O)N4C)c2)CCOCC1 | > 1.5 | 
200 nM | COC1(c2cccc(OCc3ccc4ccc(=O)n(C)c4c3)c2)CCOCC1 |  | ED50 [10]: > 3 mg/kg
40 nM | COC1(c2cc(F)cc(OCc3ccc4c(c3)sc(=O)n4C)c2)CCOCC1 | 1.5 | delta Log P [8]: -1.2; Delta logS [9]: 0.8
